Measured values as given in ChEMBL document CHEMBL1125251, “4'-Hydroxy-3-methoxyflavones with potent antipicornavirus activity” (J Med Chem, 1991).
Converted amounts (≈) assume the structure as drawn. The source made the active and inactive calls. The calls are words filed in the database; no cut-off is given here.

Legend:
Enterovirus C [1] = test: The ratio of the poliovirus viral titer of the virus control (reduction factor) to the viral titer in the presence of the maximal non-toxic dose (RF MNTD); type: functional
In short: (§1)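 Poliovirus type 1 Brunhilde 1A/S3 in Vero monolayers. Serial 10-fold virus dilutions adsorbed 1 h at 37 °C, then serial 2-fold compound dilutions were added. Incubated at 37 °C and scored for CPE by light microscopy, with a 3-day readout. Titer reduction is control/treated TCD50/mL. ED99 is the minimum concentration inhibiting 99% of virus. Virus, cell and compound controls were included.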

Enterovirus C [2] = test: Minimum drug concentration at which 99% of the polio virus is inhibited; NA= Not active; type: functional, organism-based; in short: as §1
Enterovirus C [3] = test: Maximal non-toxic dose (MNTD) that shows antiviral activity.; type: functional
In short: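 End-point titration. Poliovirus type 1 Brunhilde was run in Vero cells at 37 °C with a 3-day read. Rhinovirus 15 was run in human skin fibroblasts at 33 °C with a 7-day read. Monolayers got serial 10-fold virus dilutions and adsorbed 1 h at 37 °C, then serial 2-fold compound dilutions (DMSO stock in maintenance medium). CPE was read by light microscopy. RF = control titer (TCD50/mL) / titer at maximal nontoxic dose.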

[4] = Cytotoxic dose at which 50% growth of normal cells is inhibited; type: cell-based; conditions: chlorocebus sabaeus, Vero cells; read-out: CyD50
In short: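 Cell-growth cytotoxicity in Vero cells or human skin fibroblasts. Serial 2-fold dilutions in M-199 with 6% newborn calf serum were added in quadruplicate to 10⁶ cells and held 6 days at 37 °C. Cells were trypsinized, counted and reseeded with compound, repeated five times. Generation time was calculated per concentration. CyD50 = lowest concentration at least doubling generation time versus untreated cells.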

Enterovirus C [5] = test: Minimal dose which produces titer reduction at 10 ug/mL (mD RF10e3); type: functional
Enterovirus C [6] = test: Minimum drug concentration at which 99% of the polio virus is inhibited; type: functional; in short: as §1
Human rhinovirus sp. [7] = test: Minimum drug concentration at which 99% of the rhino virus is inhibited.; type: functional
In short: (§2)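 End-point titration with rhinovirus type 15 on human skin fibroblast monolayers. Cells were infected with serial 10-fold virus dilutions and allowed 1 h adsorption at 37 °C. Serial 2-fold compound dilutions were then added and plates incubated at 33 °C. CPE was read daily by light microscopy for at least 1 week, titres as TCD50/mL. ED99 = minimum concentration inhibiting 99% of virus.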

Human rhinovirus sp. [8] = test: Antirhinovirus activity against rhinovirus serotype 15 which were grown on Ohio HeLa cells; type: functional
Human rhinovirus sp. [9] = test: Antirhinovirus activity against rhinovirus serotype 2 which were grown on Ohio HeLa cells; type: functional
Human rhinovirus sp. [10] = test: Antirhinovirus activity against rhinovirus serotype 29 which were grown on Ohio HeLa cells; type: functional
Human rhinovirus sp. [11] = test: Antirhinovirus activity against rhinovirus serotype 39 which were grown on Ohio HeLa cells; type: functional
Human rhinovirus sp. [12] = test: Antirhinovirus activity against rhinovirus serotype 41 which were grown on Ohio HeLa cells; type: functional
Human rhinovirus sp. [13] = test: Antirhinovirus activity against rhinovirus serotype 70 which were grown on Ohio HeLa cells; type: functional
Human rhinovirus sp. [14] = test: Antirhinovirus activity against rhinovirus serotype 89 which were grown on Ohio HeLa cells; type: functional
Human rhinovirus sp. [15] = test: Antirhinovirus activity against rhinovirus serotype 9 which were grown on Ohio HeLa cells; type: functional
[16] = Therapeutic Index measured as the ratio of CyD50(polio) / ED99(polio) values; type: organism-based; conditions: enterovirus c; read-out: Therapeutic index 99
In short: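 TI99 = CyD50/ED99 for poliovirus. ED99 came from end-point titration in Vero cells at 37 °C over 3 days. CyD50 came from Vero cell growth: 10⁶ cells were given serial 2-fold compound dilutions in quadruplicate for 6 days at 37 °C, then trypsinized, counted and reseeded, repeated five times. Generation time was calculated per concentration.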

[17] = Therapeutic Index measured as the ratio of CyD50 (rhino) / ED99 (rhino) values.; conditions: read-out: Therapeutic index 99
In short: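 TI99 = CyD50/ED99 for rhinovirus 15. ED99 came from end-point titration in human skin fibroblasts at 33 °C over 7 days. CyD50 came from fibroblast growth: 10⁶ cells were given serial 2-fold compound dilutions in quadruplicate for 6 days at 37 °C, then counted and reseeded, repeated five times. Generation time was calculated per concentration.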

Human rhinovirus sp. [18] = test: Antirhinovirus activity against rhinovirus serotype 14 which were grown on Ohio HeLa cells; type: functional
Human rhinovirus sp. [19] = test: Antirhinovirus activity against rhinovirus serotype 59 which were grown on Ohio HeLa cells; type: functional
Human rhinovirus sp. [20] = test: Cytotoxic dose at which 50% growth of normal cells is inhibited against rhino virus infection.; type: functional
In short: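 Human skin fibroblasts, 10⁶ cells per flask, given serial 2-fold dilutions in quadruplicate in M-199 with 6% newborn calf serum and held 6 days at 37 °C. Cells were trypsinized, counted in a chamber and reseeded with compound over five repeat cycles. CyD50 = lowest concentration at least doubling cell generation time relative to untreated control.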

Human rhinovirus sp. [21] = test: Minimum drug concentration at which 99% of the rhino virus is inhibited; NA= not active; type: functional, organism-based; in short: as §2
Enterovirus C [22] = test: Minimum drug concentration at which 99% of the polio virus is inhibited; NA= not active; type: functional, organism-based; in short: as §1
Human rhinovirus sp. [23] = test: Antirhinovirus activity against rhinovirus serotype 63 which were grown on Ohio HeLa cells; type: functional
Human rhinovirus sp. [24] = test: Antirhinovirus activity against rhinovirus serotype 85 which were grown on Ohio HeLa cells; type: functional

Row | SMILES | Reduction factor (Enterovirus C [1]) | Max non-toxic dose (Enterovirus C [3]) [µg/mL] | CC50 [4] [µg/mL] | Minimal dose (Enterovirus C [5]) [µg/mL] | ED99 (Enterovirus C [6]) [µg/mL] | ED99 (Human rhinovirus sp. [7]) [µg/mL] | selectivity ratio [16] | selectivity ratio [17] | CyD50 (Human rhinovirus sp. [20]) [µg/mL] | other results
1 | COc1ccc(-c2oc3c(OC)cccc3c(=O)c2OC)cc1 | 1 | 100 | > 200 |  |  |  |  |  |  | ED99 (Enterovirus C [2]): inactive
2 | COc1c(-c2ccc(O)cc2)oc2ccc([N+](=O)[O-])cc2c1=O |  | 50 | > 0.1 |  |  |  |  |  |  | ED99 (Enterovirus C [2]): inactive
3 | COc1cc(C)c2c(=O)c(OC)c(-c3ccc(O)cc3)oc2c1 | 100000 | 25 | 50 (≈ 160 µM) | 0.5 | 1 | 25 | 50 | 2 | 50 | MIC50 (Human rhinovirus sp. [8]): 0.4 µg/mL (≈ 1.28 µM); MIC50 (Human rhinovirus sp. [9]): 2.4 µg/mL (≈ 7.68 µM); MIC50 (Human rhinovirus sp. [10]): 0.175 µg/mL (≈ 0.56 µM); MIC50 (Human rhinovirus sp. [11]): 12 µg/mL (≈ 38.4 µM); MIC50 (Human rhinovirus sp. [12]): 0.375 µg/mL (≈ 1.2 µM); MIC50 (Human rhinovirus sp. [13]): 5 µg/mL (≈ 16 µM); MIC50 (Human rhinovirus sp. [14]): 0.2 µg/mL (≈ 0.64 µM); MIC50 (Human rhinovirus sp. [15]): 0.2 µg/mL (≈ 0.64 µM); MIC50 (Human rhinovirus sp. [18]): 10.8 µg/mL (≈ 34.6 µM); MIC50 (Human rhinovirus sp. [19]): 3 µg/mL (≈ 9.61 µM)
4 | COc1c(-c2ccc(O)cc2)oc2cccc(OC)c2c1=O |  | 10 | 150 (≈ 503 µM) | 5 | 10 | 15 | 15 | 10 | 150 | 
5 | COc1ccc2c(=O)c(OC)c(-c3ccc(O)cc3)oc2c1 |  | 50 | > 50 | 2.5 | 2.5 | 10 | > 20 | > 5 | >50 | 
6 | COc1c(-c2ccc(O)cc2)oc2ccc(C(C)C)cc2c1=O |  | 5 | 10 (≈ 32.2 µM) |  | 5 | 10 | 2 | 1 | 10 | 
7 | CCOc1c(-c2ccc(O)cc2)oc2cc(C)ccc2c1=O | 1 | 25 | 25 (≈ 84.4 µM) |  | >25 |  | < 1 |  | 25 | ED99 (Human rhinovirus sp. [21]): inactive
8 | COc1c(-c2ccc(Cl)cc2)oc2ccc(Cl)cc2c1=O | 1 | 25 | 20 (≈ 62.3 µM) |  |  |  |  |  |  | ED99 (Enterovirus C [22]): inactive
9 | COc1c(-c2ccc(O)cc2)oc2cc(O)cc(C)c2c1=O | 100000 | 10 | 15 (≈ 50.3 µM) | 0.05 | 0.1 | 1 | 150 | 15 | 15 | 
10 | COc1cc(-c2oc3cc(O)c(OC)c(O)c3c(=O)c2OC)ccc1O | 10000 | 10 | 1 (≈ 2.78 µM) | 1 |  |  |  |  |  | ED99 (Enterovirus C [2]): inactive
11 | COc1c(-c2ccc(O)cc2)oc2ccc(O)cc2c1=O |  | 10 | 3 (≈ 10.6 µM) | 5 | 2 | 10 | 1.5 | 1.5 | 15 | 
12 | COc1c(-c2ccc(O)cc2)oc2cccc(O)c2c1=O | 10000 | 5 | 25 (≈ 87.9 µM) | 1.5 | 0.5 | 1 | 50 | 5 | 5 | 
13 | COc1c(-c2ccc(O)cc2)oc2cc(O)ccc2c1=O |  | 5 | 15 (≈ 52.8 µM) | 4 | 1 | 25 | 15 | 1 | 25 | 
14 | COc1ccc(-c2oc3cc(Cl)ccc3c(=O)c2OC)cc1 | 1 | 100 | > 200 |  |  |  |  |  |  | ED99 (Enterovirus C [22]): inactive
15 | Cc1ccc2c(=O)c(OC(C)C)c(-c3ccc(O)cc3)oc2c1 |  |  | 2 (≈ 6.44 µM) |  |  |  |  |  | 2 | ED99 (Human rhinovirus sp. [21]): inactive
16 | COc1c(-c2ccc(O)cc2)oc2cc(C)ccc2c1=O |  | 25 | 25 (≈ 88.6 µM) | 4 | 2 | 25 | 12.5 | 1 | 25 | 
17 | COc1cc2oc(-c3ccc(O)cc3)c(OC)c(=O)c2c(O)c1OC [PENDULETIN] | 1000000 | 100 | 100 (≈ 290 µM) | 0.1 | 0.2 | 10 | 500 | 1 | 10 | 
18 | COc1cc(O)c2c(=O)c(OC)c(-c3ccc(O)cc3)oc2c1OC | 1000000 | 25 | > 100 | 0.3 | 0.25 | 0.5 | 400 | > 200 | >100 | 
19 | COc1ccc(-c2oc3ccc(Cl)cc3c(=O)c2OC)cc1 | 1 | 25 | 20 (≈ 63.1 µM) |  |  |  |  |  |  | ED99 (Enterovirus C [22]): inactive
20 | COc1cc(O)c2c(=O)c(OC)c(-c3ccc(O)cc3)oc2c1 [KUMATAKENIN] | 1000000 | 100 | 100 (≈ 318 µM) | 0.3 | 0.3 | 2.5 | 333 | 40 | 100 | 
21 | COc1c(-c2ccc(O)cc2)oc2cc(Cl)ccc2c1=O | 10000 | 100 | 100 (≈ 330 µM) | 20 | 7 | 25 | 14.3 | 4 | 100 | 
22 | COc1cc(O)c2c(=O)c(OC)c(-c3ccc(O)c(O)c3)oc2c1OC | 100000 | 10 | > 5 | 0.5 | 0.2 | 2 | 25 | 10 | 20 | 
23 | N=C(N)N [GUANIDINE] |  |  |  |  |  |  |  |  |  | MIC50 (Human rhinovirus sp. [8]): 438 µg/mL (≈ 7410 µM); MIC50 (Human rhinovirus sp. [9]): > 64 µg/mL; MIC50 (Human rhinovirus sp. [10]): > 64 µg/mL; MIC50 (Human rhinovirus sp. [11]): 109 µg/mL (≈ 1850 µM); MIC50 (Human rhinovirus sp. [12]): 1000 µg/mL (≈ 16900 µM); MIC50 (Human rhinovirus sp. [23]): 500 µg/mL (≈ 8460 µM); MIC50 (Human rhinovirus sp. [13]): 6 µg/mL (≈ 102 µM); MIC50 (Human rhinovirus sp. [24]): 750 µg/mL (≈ 12700 µM); MIC50 (Human rhinovirus sp. [14]): 1000 µg/mL (≈ 16900 µM); MIC50 (Human rhinovirus sp. [15]): 375 µg/mL (≈ 6350 µM); MIC50 (Human rhinovirus sp. [18]): 7 µg/mL (≈ 118 µM); MIC50 (Human rhinovirus sp. [19]): 350 µg/mL (≈ 5920 µM)
24 | COc1cc(OC)c2c(=O)c(OC)c(-c3ccc(O)cc3)oc2c1 | 100000 | 100 | 100 (≈ 305 µM) | 5 | 10 | 20 | 10 | 5 | 100 | 
25 | COc1c(-c2ccc(Cl)cc2)oc2cc(Cl)ccc2c1=O | 1 | 25 | 20 (≈ 62.3 µM) |  |  |  |  |  |  | ED99 (Enterovirus C [22]): inactive
